From PubChem
Rows were chosen to be rich in hits. Some 2.5% of all compounds tested hit in one or more screens of this group.
zfTRPN1 agonist = zebrafish TRPN1 (NompC) channel agonism; AID 1424; activation, % at 3 µM; HEK293 zebrafish TRPN1-YFP, Fluo-8 calcium fluorescence; 100% = response to 87 µM carbachol; 220,000 compounds, 0.18% hits;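 active = activation above its plate's cutoff, the mean activation of test wells on that plate plus 3 SD, cut at about 19% in these data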
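Assay system: Zebrafish TRPN1-YFP in HEK293 cells | Incubation: Dye loading 1 h at 37 °C, then 30 min room temperature | Measured by: Kinetic Fluo-8 fluorescence, ex 470-495, em 515-575 nm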
CHO parental Ca = signal in parental CHO cells, OX1R antagonist counter-screen; parental CHO-K1, ATP-induced calcium, Fluo-8 fluorescence; 330,000 compounds, 0.63% hits; AID 463079; inhibition, % at 5.6 µM;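 active = inhibition above that plate's mean sample inhibition plus 3 SD, cut at about 26% in these data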
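Measured by: calcium-sensitive Fluo-8 fluorescence / Test system: CHO parental line / Controls: ATP-challenged DMSO wells low, unchallenged DMSO wells high / Measure: % inhibition / Compound: single nominal dose of 5.6 µM per compound / Replicates: single well per compound, no replicates / Reagent: ATP as calcium-mobilizing challenge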
TRPML3 ag = activates the human TRPML3 channel; activation, % at 3 µM; HEK293 TRPML3-YFP, Fluo-8 calcium fluorescence; 100% = the carbachol control signal; 220,000 compounds, 0.29% hits; AID 1448;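 active = activation above its plate's cutoff, the mean activation of the plate's test wells plus 3 SD, cut at about 12% in these data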
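Test system: HEK293 cells stably carrying human TRPML3-YFP; Doses: single dose, 3 µM final nominal compound, 0.3% DMSO final; Schedule: dye loading 1 h 37 °C then 30 min ambient, 125 s read; Technique: Fluo-8 calcium fluorescence; Benchmarks: high control carbachol 87 µM, low control DMSO.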
OX1R antag-1 = antagonists of human orexin 1 receptor. CHO/OX1R cells, Fluo-8 calcium fluorescence, orexin A. inhibition, % at 5 µM. 330,000 compounds, 0.43% hits. AID 434989;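 active = inhibition above its plate's threshold, mean inhibition of all tested compounds on the plate plus 3 SD, cut at about 37% in these data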
Target sequence (O43613 whole entry, looked up): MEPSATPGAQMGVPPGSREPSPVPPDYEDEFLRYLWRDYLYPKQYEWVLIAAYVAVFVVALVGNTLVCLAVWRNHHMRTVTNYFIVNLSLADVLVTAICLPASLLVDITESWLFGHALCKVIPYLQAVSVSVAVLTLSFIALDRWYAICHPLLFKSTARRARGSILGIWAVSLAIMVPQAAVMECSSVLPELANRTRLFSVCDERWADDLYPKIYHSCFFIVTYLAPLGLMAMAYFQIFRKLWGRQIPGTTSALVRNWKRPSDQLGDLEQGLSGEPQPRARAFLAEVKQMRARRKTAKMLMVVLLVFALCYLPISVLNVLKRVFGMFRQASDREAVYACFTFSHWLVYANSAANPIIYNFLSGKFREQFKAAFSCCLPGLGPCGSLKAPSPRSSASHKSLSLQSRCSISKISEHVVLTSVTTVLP
OX1R antag-2 = blocks the human orexin 1 receptor; O43613; OX1R-expressing cells, FRET antagonist read-out; inhibition, % at 6.6 µM; 330,000 compounds, 1.8% hits; in the data active = inhibition mostly above about 38%, no sharp cut-off; inactive = mostly below about 40%
Each line names hits and unclear results; the compound was inactive in the other large screens.

O=[N+]([O-])c1ccc(N2CCN(C(=S)NCc3ccc(Cl)cc3)CC2)cc1	CHO parental Ca 84, OX1R antag-1 51
CCOC(=O)C1=C(COC(=O)c2cccnc2Cl)NC(=O)NC1C (centres undefined)	none (no result: zfTRPN1 agonist, TRPML3 ag)
COc1ccc(N2CCN(C(=O)c3sc4ncn(CC(=O)N5CCCCC5C)c(=O)c4c3C)CC2)cc1 (centres undefined)	none (no result: zfTRPN1 agonist, TRPML3 ag)
CCc1c(O)nc(SCC(=O)Nc2nc3ccccc3s2)n(C2CCCCC2)c1=O	none
N#CC(C#N)=C1C=CC=CN1/C(=C\c1ccco1)C(=O)c1ccc(Cl)cc1	CHO parental Ca 89.7, OX1R antag-1 62.5, OX1R antag-2 88.1
O=C(NCc1ccc(F)cc1)C1CCCN1S(=O)(=O)c1cccc2nsnc12 (centres undefined)	OX1R antag-2 55 (no result: zfTRPN1 agonist, TRPML3 ag)
CCCCSc1cnn(-c2ccccc2)c(=O)c1SCCCC	CHO parental Ca 29.6
O=S(=O)(c1cccc2nsnc12)N1CCN(c2ccc(F)cc2)CC1	none
COc1ccccc1C1CCN(C(=O)c2cnn(-c3ccccc3)c2C)CC1	none
O=C(Nc1ccc(Cl)c(Cl)c1)N1CCSCC1	none
Cc1nc2ccc(NC(=O)c3ccc(Cl)s3)cc2s1	CHO parental Ca 33, OX1R antag-2 48
Cc1ccc2cc(C3C(C#N)=C(N)Oc4c3ccc3cccnc43)c(=O)[nH]c2c1 (centres undefined)	OX1R antag-2 45
O=C1NN(c2cccc(Br)c2)C(=O)/C1=C\c1ccc(N2CCOCC2)cc1	none (no result: zfTRPN1 agonist, TRPML3 ag)
Cc1cccc(/C=C/c2onc(C)c2[N+](=O)[O-])n1	OX1R antag-2 65 (no result: zfTRPN1 agonist, TRPML3 ag)
Cc1noc(C)c1COc1ccccc1C(=O)N(C)Cc1ccc(C(C)(C)C)cc1	OX1R antag-1 48 (no result: zfTRPN1 agonist, TRPML3 ag)
COc1c2ccoc2c(OC[C@@H](O)C(C)(C)O)c2oc(=O)ccc12	OX1R antag-2 62
CC(C)N(Cc1nccn1C)C(=O)c1cc(COc2ccc3ncccc3c2)on1	none
COC(=O)CSc1nc(-c2ccccc2)nc2ccc(F)cc12	none
Cc1cc(C)cc(N(CC(=O)Nc2ccccc2)C2=NC3CS(=O)(=O)CC3S2)c1 (centres undefined)	OX1R antag-2 61
CCOn1c(=O)c(-c2ccc(Cl)cc2)[n+]([O-])c2ccccc21	none
Cc1ccc(N2C(=O)c3cccc4c(N)ccc(c34)C2=O)c2cccnc12	zfTRPN1 agonist 182, CHO parental Ca 65, TRPML3 ag 28, OX1R antag-1 74
Cc1cc(C)c(C)c(S(=O)(=O)N2CCC(C(=O)N3CCCCCCC3)CC2)c1C	none (no result: zfTRPN1 agonist, TRPML3 ag)
O=C(O)c1cc2c(cc1Br)OCCCO2	zfTRPN1 agonist 19.2
COCC1CCCCN1C(=O)c1cc(COc2ccc3ncccc3c2)on1 (centres undefined)	CHO parental Ca 47, OX1R antag-1 55 (no result: zfTRPN1 agonist, TRPML3 ag)
COC(=O)c1ccc(NC(=O)CSc2ccccn2)cc1	none
Cc1cc(C)c(C#N)c(SCc2[nH]nc3c2C(c2ccc(F)cc2)C(C#N)=C(N)O3)n1 (centres undefined)	OX1R antag-2 75
CSCCC(NC(=O)c1cc([N+](=O)[O-])ccc1Cl)C(=O)O (centres undefined)	none
Cc1nnc(N/N=C\c2ccc(-c3ccccc3[N+](=O)[O-])o2)n1N	OX1R antag-2 56
Cc1cc(C(=O)OCC(=O)Nc2c(Cl)cccc2C(F)(F)F)c(C)o1	none (no result: zfTRPN1 agonist, TRPML3 ag)
COc1ccc(NC(=O)c2ccc3[nH]c(C)c(C)c3c2)c(OC)c1	OX1R antag-2 50 (no result: zfTRPN1 agonist, TRPML3 ag)
O=C(O)c1cnc(-c2ccccc2)nc1Sc1ccccc1Cl	OX1R antag-2 56
c1ccc(-c2noc(-c3cccc4ccccc34)n2)nc1	OX1R antag-2 66
NC(=O)N=Nc1c2[nH]c3ccccc3nc-2c2ccccc12	OX1R antag-2 70.8
COc1ccc(Nc2ccc([N+](=O)[O-])c3nonc23)c(OC)c1	none (no result: zfTRPN1 agonist, TRPML3 ag)
CCOC(=O)CSc1nc(-c2ccccc2)nc2ccccc12	OX1R antag-2 38
COc1cc(/C=C2\SC(=S)N(c3cccnc3)C2=O)ccc1O	zfTRPN1 agonist 20.8
CCN(CC)S(=O)(=O)c1ccc(NC(=O)c2ccc(N(C)S(C)(=O)=O)cc2)cc1	none
